Test results from ChEMBL document CHEMBL1131153, “Metabolites of the angiotensin II antagonist tasosartan: the importance of a second acidic group” (J Med Chem, 1998).

What was measured:
[1] = target: T1, Angiotensin II receptor (AT-1) type-1 (Rattus norvegicus, UniProt P29089+P25095); test: Compound was evaluated for the in vitro inhibition of specific binding of [125I]-A II to Angiotensin II receptor, type 1 from rat adrenal membranes.; format: cell membranes, Membrane
T1 sequence (P29089 whole entry): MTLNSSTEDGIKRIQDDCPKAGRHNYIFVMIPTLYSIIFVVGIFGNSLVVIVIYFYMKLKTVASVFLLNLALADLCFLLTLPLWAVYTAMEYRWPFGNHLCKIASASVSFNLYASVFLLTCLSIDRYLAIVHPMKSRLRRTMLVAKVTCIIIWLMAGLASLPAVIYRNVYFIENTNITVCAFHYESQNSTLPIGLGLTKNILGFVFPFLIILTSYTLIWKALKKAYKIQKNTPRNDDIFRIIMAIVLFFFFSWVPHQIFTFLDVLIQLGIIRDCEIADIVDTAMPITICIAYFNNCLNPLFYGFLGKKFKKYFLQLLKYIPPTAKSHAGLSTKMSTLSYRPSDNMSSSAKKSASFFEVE
T1 sequence (P25095 whole entry): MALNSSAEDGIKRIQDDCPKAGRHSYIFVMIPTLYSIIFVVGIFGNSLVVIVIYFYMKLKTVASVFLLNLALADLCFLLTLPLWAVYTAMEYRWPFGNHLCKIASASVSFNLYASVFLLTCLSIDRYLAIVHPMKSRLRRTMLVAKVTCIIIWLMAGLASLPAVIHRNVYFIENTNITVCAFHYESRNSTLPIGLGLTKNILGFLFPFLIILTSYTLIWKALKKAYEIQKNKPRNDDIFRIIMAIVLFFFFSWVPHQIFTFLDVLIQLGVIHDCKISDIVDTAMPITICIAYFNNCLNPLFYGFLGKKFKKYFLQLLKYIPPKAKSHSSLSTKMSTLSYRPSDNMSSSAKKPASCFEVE

[2] = system: Rattus norvegicus; test: Compound was evaluated for maximum decrease in mean arterial pressure after an intravenous dose of 0.1 mg/kg in rats; format: functional, Artery
Summary of the method: (§1)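 Renal hypertension produced in 150 g Sprague-Dawley rats by clipping the left renal artery (silver wire, 0.2 mm ID), used after 4–7 weeks. Right carotid cannulated under pentobarbital (50 mg/kg ip) with saline infusion at 5 µL/min. Intravenous dosing, then MAP and heart rate monitored over 24 h. Maximum MAP decrease reported as mean ± SE versus vehicle-treated rats.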

[3] = system: Rattus norvegicus; test: Compound was evaluated for maximum decrease in mean arterial pressure after an intravenous dose of 1.0 mg/kg in rats; format: functional, Artery; summary of the method: as §1
[4] = system: Rattus norvegicus; test: Compound was evaluated for maximum decrease in mean arterial pressure after an intravenous dose of 3.0 mg/kg in rats; format: functional, Artery; summary of the method: as §1
[5] = system: Rattus norvegicus; test: Compound was evaluated for maximum decrease in mean arterial pressure after an intragastric dose of 0.1 mg/kg in rats; format: functional, Artery
Summary of the method: (§2)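 Goldblatt 2K-1C model: Sprague-Dawley rats (150 g) under pentobarbital (50 mg/kg ip) had the left renal artery clipped with a silver wire (0.2 mm internal diameter). Hypertension developed over 4–7 weeks, then the right carotid was cannulated under pentobarbital and saline infused at 5 µL/min. Dosing by gastric gavage in 0.5% methyl cellulose, 5 mL/kg. MAP recorded for 24 h; maximum fall reported, mean ± SE, 6–12 rats/group.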

[6] = system: Rattus norvegicus; test: Compound was evaluated for maximum decrease in mean arterial pressure after an intragastric dose of 0.3 mg/kg in rats; format: functional, Artery; summary of the method: as §2
[7] = system: Rattus norvegicus; test: Compound was evaluated for maximum decrease in mean arterial pressure after an intragastric dose of 1.0 mg/kg in rats; format: functional, Artery; summary of the method: as §2
[8] = system: Rattus norvegicus; test: Compound was evaluated for maximum decrease in mean arterial pressure after an intragastric dose of 10.0 mg/kg in rats; format: functional, Artery; summary of the method: as §2
[9] = system: Rattus norvegicus; test: Compound was evaluated for maximum decrease in mean arterial pressure after an intragastric dose of 3.0 mg/kg in rats; format: functional, Artery; summary of the method: as §2
[10] = system: Rattus norvegicus; test: Compound was evaluated for maximum decrease in mean arterial pressure after an intragastric dose of 30.0 mg/kg in rats; format: functional, Artery; summary of the method: as §2
[11] = target: Angiotensin II receptor (AT-1) type-1 (Rattus norvegicus) (UniProt P29089+P25095); test: Compound was evaluated for the in vitro inhibition of specific binding of [125I]-A II to Angiotensin II receptor, type 1 in rat liver membrane at 100 nM.
[12] = system: Rattus norvegicus; test: Compound was evaluated for maximum decrease in mean arterial pressure after an intravenous dose of 0.03 mg/kg in rats; format: functional, Artery; summary of the method: as §1
[13] = system: Rattus norvegicus; test: Compound was evaluated for maximum decrease in mean arterial pressure after an intravenous dose of 0.10 mg/kg in rats; format: functional, Artery; conditions: dose 0.1 mg/kg; summary of the method: as §1
[14] = system: Rattus norvegicus; test: Compound was evaluated for maximum decrease in mean arterial pressure after an intravenous dose of 10.0 mg/kg in rats; format: functional, Artery; summary of the method: as §1

IC50 [1] [pM] | SMILES | MAP [3] [mmHg] | MAP [4] [mmHg] | MAP [7] [mmHg] | MAP [8] [mmHg] | MAP [9] [mmHg] | also measured
1200 | Cc1nc(C)c2c(n1)N(Cc1ccc(-c3ccccc3-c3nnn[nH]3)cc1)C(=O)CC2 [TASOSARTAN] | 53 | 54 | 71 | 81 | 76 | MAP [2]: 37 mmHg; MAP [5]: 6 mmHg; MAP [6]: 45 mmHg; MAP [10]: 80 mmHg
 | Cc1nc(C)c2c(n1)N(Cc1ccc(-c3ccccc3-c3nnn(C4OC(C(=O)O)C(O)C(O)C4O)n3)cc1)C(=O)CC2 (centres undefined) |  |  |  |  |  | inhibition [11]: 3.5%
6500 | Cc1nc(C)c2ccc(=O)n(Cc3ccc(-c4ccccc4-c4nn[nH]n4)cc3)c2n1 |  |  |  |  |  | 
170 | Cc1nc(C)c2c(O)cc(=O)n(Cc3ccc(-c4ccccc4-c4nn[nH]n4)cc3)c2n1 [ENOLTASOSARTAN] |  |  |  | 66 | 39 | MAP [12]: 34 mmHg; MAP [13]: 67 mmHg
410 | Cc1nc(CO)nc2c1c(O)cc(=O)n2Cc1ccc(-c2ccccc2-c2nn[nH]n2)cc1 |  |  |  |  |  | 
 | Cc1nc(C)c2c(n1)N(Cc1ccc(-c3ccccc3-c3nn[nH]n3)cc1)C(=O)CC2O (centres undefined) | 51 | 47 | 55 | 71 | 54 | MAP [14]: 41 mmHg
